# Calls of active or inactive are those of the source. The rule behind the calls is not given here.
# Assays:
# U-87MG ATCC [1] = assay: Induction of neurite outgrowth in human U87 cells at 40 to 60 uM after 48 hrs by crystal violet staining; format: functional, cell-based
# SH-SY5Y [2] = assay: Induction of neurite outgrowth in human SH-SY5Y cells at 40 to 60 uM after 48 hrs by crystal violet staining; format: functional, cell-based
# N2a [3] = assay: Induction of neurite outgrowth in mouse Neuro2a cells at 40 to 60 uM after 48 hrs by crystal violet staining; format: functional, cell-based
# SK-N-SH [4] = assay: Induction of neurite outgrowth in human SK-N-SH cells at 40 to 60 uM after 48 hrs by crystal violet staining; format: functional, cell-based
# P19 [5] = assay: Induction of neurite outgrowth in mouse P19 cells at 40 to 60 uM after 48 hrs by crystal violet staining; format: functional, cell-based
# U-937 [6] = assay: Induction of dendrite out growth in IL-4/GMCSF-stimulated human U937 cells assessed as dendrite length at 100 nM after 48 hrs by light microscopy; format: functional
# How it was run: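 U937 cells at 1.1 × 10⁶ cells/mL were primed with 10 ng/mL PMA for 48 h in RPMI with 10% heat-inactivated serum. Adherent cells were then given 100 ng/mL IL-4 plus 100 ng/mL GM-CSF or 100 nM compound for 48 h. Dendrite length scored by light microscopy, from none to over 100 μm with a contact network.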
# U-937 [7] = assay: Cytotoxicity against human U937 cells after 3 days by trypan blue exclusion assay; format: functional, cell-based; settings: u-937
# How it was run: (§1)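 U937 and P19 cells treated with compound. Cell death scored by trypan blue exclusion, with cells scraped, suspended in 0.25% w/v trypan blue in PBS and counted in a Malassez cell. IC50 is the concentration giving 50% cytotoxicity.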
# SK-N-SH [8] = assay: Induction of neurite outgrowth in human SK-N-SH cells at 2 to 5 uM after 48 hrs by crystal violet staining; format: functional, cell-based
# P19 [9] = assay: Cytotoxicity against mouse P19 cells after 3 days by trypan blue exclusion assay; format: functional, cell-based; settings: p19; how it was run: as §1
# U-87MG ATCC [10] = assay: Induction of neurite outgrowth in human U87 cells at 2 to 5 uM after 48 hrs by crystal violet staining; format: functional, cell-based
# N2a [11] = assay: Induction of neurite outgrowth in mouse Neuro2a cells at 2 to 5 uM after 48 hrs by crystal violet staining; format: functional, cell-based
# SH-SY5Y [12] = assay: Induction of neurite outgrowth in human SH-SY5Y cells at 2 to 5 uM after 48 hrs by crystal violet staining; format: functional, cell-based
# P19 [13] = assay: Induction of neurite outgrowth in mouse P19 cells at 2 to 5 uM after 48 hrs by crystal violet staining; format: functional, cell-based
# P19 [14] = assay: Induction of dendrite out growth in IL-4/GMCSF-stimulated mouse P19 cells assessed as dendrite length at 100 nM after 48 hrs by light microscopy; format: functional
# SH-SY5Y [15] = assay: Cytotoxicity against human SH-SY5Y cells up to 20 uM after 72 hrs by trypan blue exclusion assay; format: functional, cell-based
# How it was run: (§2)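 Tumor lines grown at 37 °C in 5% CO₂, in RPMI 1640 or DMEM with FBS. Cells exposed to compound from 10 nM to 20 μM for 72 h. Cytotoxicity counted by trypan blue exclusion: cells scraped, suspended in 0.25% w/v trypan blue in PBS and counted in a Malassez cell under light microscopy. IC50 is the concentration giving 50% cytotoxicity.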
# MCF7 = assay: Cytotoxicity against human MCF7 cells up to 20 uM after 72 hrs by trypan blue exclusion assay; format: functional, cell-based; how it was run: as §2
# U-87MG ATCC [16] = assay: Induction of neurite outgrowth in human U87 cells at 100 nM after 48 hrs by crystal violet staining; format: functional, cell-based
# N2a [17] = assay: Cytotoxicity against mouse Neuro2a cells up to 20 uM after 72 hrs by trypan blue exclusion assay; format: functional, cell-based; how it was run: as §2
# U-937 [18] = assay: Cytotoxicity against human U937 cells up to 20 uM after 72 hrs by trypan blue exclusion assay; format: functional, cell-based; how it was run: as §2
# P19 [19] = assay: Cytotoxicity against mouse P19 cells up to 20 uM after 72 hrs by trypan blue exclusion assay; format: functional, cell-based; how it was run: as §2
# SK-MEL-28 = assay: Cytotoxicity against human SK-MEL-28 cells up to 20 uM after 72 hrs by trypan blue exclusion assay; format: functional, cell-based; how it was run: as §2
# TS/A = assay: Cytotoxicity against mouse TSA cells up to 20 uM after 72 hrs by trypan blue exclusion assay; format: functional, cell-based; how it was run: as §2
# U-937 [20] = assay: Cytotoxicity against human U937 cells up to 20 uM after 3 days by trypan blue exclusion assay; format: functional, cell-based; how it was run: as §1
# HCT-8 = assay: Cytotoxicity against human HCT8 cells up to 20 uM after 72 hrs by trypan blue exclusion assay; format: functional, cell-based; how it was run: as §2
# P19 [21] = assay: Induction of mouse P19 cell differentiation into neuron assessed as stimulation of NMDAR1 expression at 10 nM after 48 hrs by Western blotting; format: functional, cell-based
# How it was run: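 P19 cells treated with 10 nM compound for 48 h and lysed in Tris pH 7.4 RIPA-type buffer. Proteins run on 7.5% SDS-PAGE and blotted to PVDF. Probed overnight at 4 °C with anti-NMDAR1 (1:1000), with GAPDH as loading control, and detected by enhanced chemiluminescence.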
# P19 [22] = assay: Induction of mouse P19 cell differentiation into neuron assessed as stimulation of beta-3 tubulin expression at 10 nM after 48 hrs by immunocytochemistry; format: functional, cell-based
# How it was run: (§3)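 P19 cells seeded at 10 000/well and treated with vehicle or 10 nM compound. Cells fixed in 4% paraformaldehyde, permeabilized with 1% BSA/0.05% saponin and blocked in 3% BSA. Stained with anti-MAP2A (1/100) or anti-β3-tubulin (1/200) for 1 h at room temperature, then TRITC secondary, and viewed by fluorescence microscopy.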
# U-87MG ATCC [23] = assay: Cytotoxicity against human U87 cells up to 20 uM after 72 hrs by trypan blue exclusion assay; format: functional, cell-based; how it was run: as §2
# P19 [24] = assay: Cytotoxicity against mouse P19 cells up to 20 uM after 3 days by trypan blue exclusion assay; format: functional, cell-based; how it was run: as §1
# A549 = assay: Cytotoxicity against human A549 cells up to 20 uM after 72 hrs by trypan blue exclusion assay; format: functional, cell-based; how it was run: as §2
# NB-4 = assay: Cytotoxicity against human NB4 cells up to 20 uM after 72 hrs by trypan blue exclusion assay; format: functional, cell-based; how it was run: as §2
# SW-620 = assay: Cytotoxicity against human SW620 cells up to 20 uM after 72 hrs by trypan blue exclusion assay; format: functional, cell-based; how it was run: as §2
# P19 [25] = assay: Induction of neurite outgrowth in mouse P19 cells at 100 nM after 48 hrs by crystal violet staining; format: functional, cell-based
# SH-SY5Y [26] = assay: Induction of neurite outgrowth in human SH-SY5Y cells at 100 nM after 48 hrs by crystal violet staining; format: functional, cell-based
# How it was run: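 Cells exposed to 100 nM compound for 48 h on poly-D-lysine-coated inserts with a 3 μm pore membrane. Neurites crossing the membrane were methanol-fixed and stained, cell bodies were removed, and the dye was extracted and read at 562 nm.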
# B16-F10 = assay: Cytotoxicity against mouse B16F10 cells up to 20 uM after 72 hrs by trypan blue exclusion assay; format: functional, cell-based; how it was run: as §2
# P19 [27] = assay: Induction of neuritogenesis in mouse P19 cells assessed as dendrite expansion at 10 nM after 48 hrs by light microscopy; format: functional, cell-based
# How it was run: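 P19 embryonal carcinoma cells exposed to 10 nM or solvent vehicle for 48 h; dendrite expansion and cell-contact network assessed by light microscopy.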
# Mus musculus = organism: Mus musculus; assay: Neuroprotective activity in mouse motoneuron assessed as cell proliferation at 10 nM treated for 3 days measured on day 2 to 6 post-treatment by cell counting method; format: functional; settings: in the assay text read “cell survival” for “cell proliferation”
# How it was run: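 Purified mouse motoneurons; solvent vehicle, 100 ng/mL BDNF or 10 nM test agent added immediately after seeding; cells counted at days 2, 3, 4 and 6; surviving motoneurons expressed as percentage.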
# P19 [28] = assay: Induction of mouse P19 cell differentiation into neuron assessed as stimulation of MAP2A expression at 10 nM after 48 hrs by immunocytochemistry; format: functional, cell-based; how it was run: as §3
# N2a [29] = assay: Induction of neurite outgrowth in mouse Neuro2a cells at 100 nM after 48 hrs by crystal violet staining; format: functional, cell-based
# KG-1 = assay: Cytotoxicity against human KG1 cells up to 20 uM after 72 hrs by trypan blue exclusion assay; format: functional, cell-based; how it was run: as §2
# SK-N-SH [30] = assay: Induction of neurite outgrowth in human SK-N-SH cells at 100 nM after 48 hrs by crystal violet staining; format: functional, cell-based
# SK-N-SH [31] = assay: Cytotoxicity against human SK-N-SH cells up to 20 uM after 72 hrs by trypan blue exclusion assay; format: functional, cell-based; how it was run: as §2
smiles,measurement,setting,value
CC/C=C\C/C=C\C/C=C\C/C=C\C/C=C\C/C=C\CCC(=O)O,Activity,U-87MG ATCC [1],Active
same,Activity,SH-SY5Y [2],Active
same,Activity,N2a [3],Active
same,Activity,SK-N-SH [4],Active
same,Activity,P19 [5],Active
CC1=C(/C=C/C(C)=C/C=C/C(C)=C/C(=O)O)C(C)(C)CCC1 [TRETINOIN],Activity,U-937 [6],inactive
same,IC50,U-937 [7],Not Active
same,Activity,SK-N-SH [8],Active
same,IC50,P19 [9],Not Active
same,Activity,U-87MG ATCC [10],Active
same,Activity,N2a [11],Active
same,Activity,SH-SY5Y [12],Active
same,Activity,P19 [13],Active
same,Activity,P19 [14],inactive
CC(C)CCC[C@@H](C)[C@H]1CC[C@H]2C3=C[C@@H](NCCCNCCCCN)[C@@]4(O)C[C@@H](O)CC[C@]4(C)[C@H]3CC[C@]12C [DENDROGENIN B],Activity,SH-SY5Y [15],inactive
same,Activity,MCF7,inactive
same,Activity,U-87MG ATCC [16],Active
same,Activity,N2a [17],inactive
same,Activity,U-937 [18],inactive
same,Activity,P19 [19],inactive
same,Activity,U-937 [6],<5 um
same,IC50,U-937 [7],Not Active
same,Activity,SK-MEL-28,inactive
same,Activity,TS/A,inactive
same,IC50,P19 [9],Not Active
same,Activity,U-937 [20],inactive
same,Activity,HCT-8,inactive
same,Activity,P19 [21],Active
same,Activity,P19 [22],Active
same,Activity,U-87MG ATCC [23],inactive
same,Activity,P19 [24],inactive
same,Activity,A549,inactive
same,Activity,NB-4,inactive
same,Activity,SW-620,inactive
same,Activity,P19 [25],Active
same,Activity,SH-SY5Y [26],Active
same,Activity,B16-F10,inactive
same,Activity,P19 [27],Active
same,Activity,Mus musculus,Active
same,Activity,P19 [28],Active
same,Activity,N2a [29],Active
same,Activity,P19 [14],> 100 um
same,Activity,KG-1,inactive
same,Activity,SK-N-SH [30],Active
same,Activity,SK-N-SH [31],inactive

# Reference: ChEMBL document CHEMBL1156107, “Synthesis of new alkylaminooxysterols with potent cell differentiating activities: identification of leads for the treatment of cancer and neurodegenerative diseases” (J Med Chem, 2009)
